Measurements taken from ChEMBL document CHEMBL2150901, “Synthesis and biological activity of tricyclic cycloalkylimidazo-, pyrimido- and diazepinopurinediones” (Eur J Med Chem, 2011).
The source made the active and inactive calls. The rule behind the calls is not given here.

How the values were obtained:
Mus musculus [1] = assay: Anticonvulsant activity in F1 albino mouse assessed as protection against maximal electroshock-induced seizures at 300 mg/kg, ip after 0.25 hrs; type: functional, organism-based; design: dose 300 mg/kg
Method in brief: (§1)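 Male albino F-1 mice (18–25 g), groups of 1–5 (rotorod 2–8). Compound given ip as a suspension in 0.5% methylcellulose at 30, 100 and 300 mg/kg. Seizures by maximal electroshock or subcutaneous pentylenetetrazole; neurotoxicity by rotorod. Read at 0.5 and 4 h, with some at 0.25, 1 and 2 h. Value is the minimum active dose, with protected (or toxic)/tested animals.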

Mus musculus [2] = assay: Anticonvulsant activity in F1 albino mouse assessed as protection against maximal electroshock-induced seizures at 300 mg/kg, ip after 0.5 hrs; type: functional, organism-based; design: dose 300 mg/kg; method in brief: as §1
Mus musculus [3] = assay: Anticonvulsant activity in F1 albino mouse assessed as protection against maximal electroshock-induced seizures at 300 mg/kg, ip after 1 hr; type: functional, organism-based; design: dose 300 mg/kg; method in brief: as §1
Mus musculus [4] = assay: Anticonvulsant activity in F1 albino mouse assessed as protection against maximal electroshock-induced seizures at 300 mg/kg, ip after 4 hrs; type: functional, organism-based; design: dose 300 mg/kg; method in brief: as §1
Mus musculus [5] = assay: Anticonvulsant activity in F1 albino mouse assessed as protection against subcutaneous pentylenetetrazole-induced seizures at 300 mg/kg, ip after 0.25 hrs; type: functional, organism-based; design: dose 300 mg/kg; method in brief: as §1
Mus musculus [6] = assay: Anticonvulsant activity in F1 albino mouse assessed as protection against subcutaneous pentylenetetrazole-induced seizures at 100 mg/kg, ip after 0.5 hrs; type: functional, organism-based; design: dose 100 mg/kg; method in brief: as §1
Mus musculus [7] = assay: Anticonvulsant activity in F1 albino mouse assessed as protection against subcutaneous pentylenetetrazole-induced seizures at 300 mg/kg, ip after 1 hr; type: functional, organism-based; design: dose 300 mg/kg; method in brief: as §1
Mus musculus [8] = assay: Anticonvulsant activity in F1 albino mouse assessed as protection against subcutaneous pentylenetetrazole-induced seizures at 300 mg/kg, ip after 4 hrs; type: functional, organism-based; design: dose 300 mg/kg; method in brief: as §1
Mus musculus [9] = assay: Neurotoxicity in F1 albino mouse assessed as minimal motor impairment at 300 mg/kg, ip after 0.25 hrs by rotorod test; type: toxicity, organism-based; design: dose 300 mg/kg, route intraperitoneal; conditions: in vivo; method in brief: as §1
Mus musculus [10] = assay: Neurotoxicity in F1 albino mouse assessed as minimal motor impairment at 300 mg/kg, ip after 0.5 hrs by rotorod test; type: toxicity, organism-based; design: dose 300 mg/kg, route intraperitoneal; conditions: in vivo; method in brief: as §1
Mus musculus [11] = assay: Neurotoxicity in F1 albino mouse assessed as minimal motor impairment at 300 mg/kg, ip after 1 hr by rotorod test; type: toxicity, organism-based; design: dose 300 mg/kg, route intraperitoneal; conditions: in vivo; method in brief: as §1
Mus musculus [12] = assay: Neurotoxicity in F1 albino mouse assessed as minimal motor impairment at 300 mg/kg, ip after 4 hrs by rotorod test; type: toxicity, organism-based; design: dose 300 mg/kg, route intraperitoneal; conditions: in vivo; method in brief: as §1
Rattus norvegicus [13] = assay: Anticonvulsant activity in Sprague-Dawley albino rat assessed as protection against maximal electroshock-induced seizures at 30 mg/kg, po after 0.5 hrs; type: functional, organism-based; design: dose 30 mg/kg
Method in brief: (§2)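 Male Sprague-Dawley albino rats (100–150 g), groups of 4. Oral suspension in 0.5% methylcellulose/water. Protection assessed by maximal electroshock or subcutaneous pentylenetetrazole; motor impairment by rotorod. Time points 0.25–4 h. Value is protected (or toxic)/tested animals.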

Rattus norvegicus [14] = assay: Anticonvulsant activity in Sprague-Dawley albino rat assessed as protection against maximal electroshock-induced seizures at 30 mg/kg, po after 1 hr; type: functional, organism-based; design: dose 30 mg/kg; method in brief: as §2
Rattus norvegicus [15] = assay: Anticonvulsant activity in Sprague-Dawley albino rat assessed as protection against maximal electroshock-induced seizures at 30 mg/kg, po after 2 hrs; type: functional, organism-based; design: dose 30 mg/kg; method in brief: as §2
Rattus norvegicus [16] = assay: Anticonvulsant activity in Sprague-Dawley albino rat assessed as protection against maximal electroshock-induced seizures at 30 mg/kg, po after 4 hrs; type: functional, organism-based; design: dose 30 mg/kg; method in brief: as §2
Rattus norvegicus [17] = assay: Anticonvulsant activity in Sprague-Dawley albino rat assessed as protection against subcutaneous pentylenetetrazole-induced seizures at 50 mg/kg, po after 0.25 hrs; type: functional, organism-based; design: dose 50 mg/kg; method in brief: as §2
Rattus norvegicus [18] = assay: Anticonvulsant activity in Sprague-Dawley albino rat assessed as protection against subcutaneous pentylenetetrazole-induced seizures at 50 mg/kg, po after 0.5 hrs; type: functional, organism-based; design: dose 50 mg/kg; method in brief: as §2
Rattus norvegicus [19] = assay: Anticonvulsant activity in Sprague-Dawley albino rat assessed as protection against subcutaneous pentylenetetrazole-induced seizures at 50 mg/kg, po after 1 hr; type: functional, organism-based; design: dose 50 mg/kg; method in brief: as §2
Rattus norvegicus [20] = assay: Anticonvulsant activity in Sprague-Dawley albino rat assessed as protection against subcutaneous pentylenetetrazole-induced seizures at 50 mg/kg, po after 4 hrs; type: functional, organism-based; design: dose 50 mg/kg; method in brief: as §2
Rattus norvegicus [21] = assay: Toxicity in Sprague-Dawley albino rat assessed as mortality following continuous seizures at >100 mg/kg, po; type: organism-based; conditions: in vivo
Rattus norvegicus [22] = assay: Neurotoxicity in Sprague-Dawley albino rat assessed as minimal motor impairment at 30 mg/kg, po after 0.25 hrs by rotorod test; type: toxicity, organism-based; design: dose 30 mg/kg, route oral; conditions: in vivo; method in brief: as §2
Rattus norvegicus [23] = assay: Neurotoxicity in Sprague-Dawley albino rat assessed as minimal motor impairment at 30 mg/kg, po after 0.5 hrs by rotorod test; type: toxicity, organism-based; design: dose 30 mg/kg, route oral; conditions: in vivo; method in brief: as §2
Rattus norvegicus [24] = assay: Neurotoxicity in Sprague-Dawley albino rat assessed as minimal motor impairment at 30 mg/kg, po after 1 hr by rotorod test; type: toxicity, organism-based; design: dose 30 mg/kg, route oral; conditions: in vivo; method in brief: as §2
Rattus norvegicus [25] = assay: Neurotoxicity in Sprague-Dawley albino rat assessed as minimal motor impairment at 30 mg/kg, po after 4 hrs by rotorod test; type: toxicity, organism-based; design: dose 30 mg/kg, route oral; conditions: in vivo
Method in brief: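 Male Sprague-Dawley albino rats (100–150 g), groups of 4, dosed orally with a suspension in 0.5% methylcellulose/water. Neurotoxicity was scored as minimal motor impairment on the rotorod at 0.25, 0.5, 1 and 4 h. Results are reported as animals showing toxicity per animals tested.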

Rattus norvegicus [26] = assay: Anticonvulsant activity in po dosed Sprague-Dawley albino rat assessed as protection against maximal electroshock-induced seizures; type: functional
Rattus norvegicus [27] = assay: Anticonvulsant activity in po dosed Sprague-Dawley albino rat assessed as protection against subcutaneous pentylenetetrazole-induced seizures; type: functional
Rattus norvegicus [28] = species: Rattus norvegicus; assay: Selectivity ratio of Ki for adenosine A1 receptor in rat brain cortical membrane to Ki for adenosine A2A receptor in rat brain striatal membrane; type: cell membranes
Method in brief: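 Ki ratios from radioligand competition binding. Rat A1 used brain cortical membranes and rat A2A used brain striatal membranes. Human A1 and A2A used membranes of CHO cells expressing the receptors. A1 radioligand [³H]CCPA; A2A radioligand [³H]MSX-2. Potent compounds were tested at 6–7 concentrations spanning 3 orders of magnitude.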

Adenosine receptor A2a = Adenosine receptor A2a (Rattus norvegicus, UniProt P30543); assay: Displacement of [3H]MSX-2 from adenosine A2A receptor in rat brain striatal membrane; type: cell membranes
Sequence of Adenosine receptor A2a (P30543 whole entry): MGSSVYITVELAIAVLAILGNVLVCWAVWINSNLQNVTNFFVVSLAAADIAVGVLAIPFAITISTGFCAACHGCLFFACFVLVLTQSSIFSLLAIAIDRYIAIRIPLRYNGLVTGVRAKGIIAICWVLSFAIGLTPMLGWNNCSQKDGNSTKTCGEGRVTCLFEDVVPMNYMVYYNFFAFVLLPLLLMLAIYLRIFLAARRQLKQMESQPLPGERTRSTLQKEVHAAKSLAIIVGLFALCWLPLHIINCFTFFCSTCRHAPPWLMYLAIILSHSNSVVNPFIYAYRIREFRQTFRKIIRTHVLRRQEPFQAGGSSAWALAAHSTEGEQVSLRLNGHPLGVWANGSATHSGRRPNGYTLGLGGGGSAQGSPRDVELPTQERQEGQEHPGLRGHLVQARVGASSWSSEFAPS

Adenosine receptor A1 = biological target: T1, Adenosine receptor A1 (Rattus norvegicus, UniProt P25099); assay: Displacement of [3H]CCPA from adenosine A1 receptor in rat brain cortical membrane; type: cell membranes
T1 sequence (P25099 whole entry): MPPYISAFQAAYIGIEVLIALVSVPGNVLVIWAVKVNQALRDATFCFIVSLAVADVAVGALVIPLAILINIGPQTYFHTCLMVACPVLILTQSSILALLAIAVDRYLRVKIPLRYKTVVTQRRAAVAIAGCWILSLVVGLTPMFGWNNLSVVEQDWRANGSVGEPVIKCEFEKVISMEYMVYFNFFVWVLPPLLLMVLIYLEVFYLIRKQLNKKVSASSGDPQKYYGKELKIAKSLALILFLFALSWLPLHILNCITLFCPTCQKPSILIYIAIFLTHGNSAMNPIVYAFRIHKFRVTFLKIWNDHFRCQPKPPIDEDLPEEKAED

Mus musculus [29] = assay: Anticonvulsant activity in F1 albino mouse assessed as protection against subcutaneous pentylenetetrazole-induced seizures at 100 mg/kg, ip after 0.25 hrs; type: functional, organism-based; design: dose 100 mg/kg; method in brief: as §1
Mus musculus [30] = assay: Anticonvulsant activity in F1 albino mouse assessed as protection against subcutaneous pentylenetetrazole-induced seizures at 300 mg/kg, ip after 0.5 hrs; type: functional, organism-based; design: dose 300 mg/kg; method in brief: as §1
Mus musculus [31] = assay: Anticonvulsant activity in F1 albino mouse assessed as protection against subcutaneous pentylenetetrazole-induced seizures at 100 mg/kg, ip after 1 hr; type: functional, organism-based; design: dose 100 mg/kg; method in brief: as §1
Rattus norvegicus [32] = assay: Anticonvulsant activity in Sprague-Dawley albino rat assessed as protection against subcutaneous pentylenetetrazole-induced seizures at 50 mg/kg, po after 2 hrs; type: functional, organism-based; design: dose 50 mg/kg; method in brief: as §2
Rattus norvegicus [33] = assay: Toxicity in Sprague-Dawley albino rat assessed as mortality following continuous seizures at 50 mg/kg, po after 0.25 hrs; type: organism-based; design: dose 50 mg/kg, route oral; conditions: in vivo
Method in brief: (§3)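 Male Sprague-Dawley albino rats (100–150 g), in groups of 4, were given an oral suspension in 0.5% methylcellulose/water. The event recorded was death following continuous seizures, given as animals affected per animals tested.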

Rattus norvegicus [34] = assay: Toxicity in Sprague-Dawley albino rat assessed as mortality following continuous seizures at 50 mg/kg, po after 0.5 hrs; type: organism-based; design: dose 50 mg/kg, route oral; conditions: in vivo; method in brief: as §3
Rattus norvegicus [35] = assay: Toxicity in Sprague-Dawley albino rat assessed as mortality following continuous seizures at 50 mg/kg, po after 1 hr; type: organism-based; design: dose 50 mg/kg, route oral; conditions: in vivo; method in brief: as §3
Rattus norvegicus [36] = assay: Toxicity in Sprague-Dawley albino rat assessed as mortality following continuous seizures at 50 mg/kg, po after 4 hrs; type: organism-based; design: dose 50 mg/kg, route oral; conditions: in vivo; method in brief: as §3
Rattus norvegicus [37] = assay: Anticonvulsant activity in po dosed Sprague-Dawley albino rat assessed as protection against subcutaneous pentylenetetrazole-induced seizures after 0.25 hrs; type: functional

Row | Structure (SMILES) | Activity (Mus musculus [1]) | Activity (Mus musculus [2]) | Activity (Mus musculus [3]) | Activity (Mus musculus [4]) | Activity (Mus musculus [8]) | Activity (Mus musculus [9]) | Activity (Mus musculus [10]) | Activity (Mus musculus [11]) | Activity (Mus musculus [12]) | Activity (Rattus norvegicus [13]) | Activity (Rattus norvegicus [14]) | Activity (Rattus norvegicus [15]) | Activity (Rattus norvegicus [16]) | Activity (Rattus norvegicus [17]) | Activity (Rattus norvegicus [22]) | Activity (Rattus norvegicus [23]) | Activity (Rattus norvegicus [24]) | Activity (Rattus norvegicus [25]) | Ratio Ki (Rattus norvegicus [28]) | Ki (Adenosine receptor A2a) [nM] | other results
1 | Cn1c(=O)c2c(nc3n2CCCCN3CC2CCCCC2)n(C)c1=O | inactive | Active | inactive | inactive | inactive | Non-toxic | Non-toxic | Non-toxic | Non-toxic | inactive | inactive | inactive | inactive | inactive | Non-toxic | Non-toxic | Non-toxic | Non-toxic | 1 | 3500 | Activity (Mus musculus [5]): inactive; Activity (Mus musculus [6]): Active; Activity (Mus musculus [7]): inactive; Activity (Rattus norvegicus [18]): Active; Activity (Rattus norvegicus [19]): inactive; Activity (Rattus norvegicus [20]): inactive; Activity (Rattus norvegicus [21]): Toxic; ED50 (Rattus norvegicus [26]): > 250 mg/kg; ED50 (Rattus norvegicus [27]): > 100 mg/kg; Ki (Adenosine receptor A1): 5180 nM
2 | CC1CCC(N2CCCCn3c2nc2c3c(=O)n(C)c(=O)n2C)CC1 (mixture of isomers) | inactive | inactive | inactive | inactive | inactive | Non-toxic | Non-toxic | Non-toxic | Non-toxic | inactive | inactive | inactive | inactive | inactive | Non-toxic | Non-toxic | Non-toxic | Non-toxic | 4 | 830 | Activity (Mus musculus [29]): Active; Activity (Mus musculus [30]): Active; Activity (Mus musculus [31]): Active; Activity (Rattus norvegicus [32]): inactive; Activity (Rattus norvegicus [33]): Toxic; Activity (Rattus norvegicus [34]): Toxic; Activity (Rattus norvegicus [35]): Toxic; Activity (Rattus norvegicus [36]): Toxic; Ki (Adenosine receptor A1): 3440 nM
3 | Cn1c(=O)c2c(nc3n2CCCN3CC2CCCCC2)n(C)c1=O | inactive | inactive | inactive | inactive | inactive | Non-toxic | Non-toxic | Non-toxic | Non-toxic | inactive | inactive | inactive | inactive | Active | Non-toxic | Non-toxic | Non-toxic | Non-toxic | 4 | 610 | Activity (Mus musculus [29]): Active; Activity (Mus musculus [30]): Active; Activity (Mus musculus [31]): inactive; Activity (Rattus norvegicus [18]): Active; Activity (Rattus norvegicus [19]): Active; Activity (Rattus norvegicus [32]): inactive; Activity (Rattus norvegicus [20]): Active; ED50 (Rattus norvegicus [37]): > 200 mg/kg; Ki (Adenosine receptor A1): 2490 nM
